Laboratory results as given in ChEMBL document CHEMBL1125259, “Lipophilic glycosyl phosphotriester derivatives of AZT: synthesis, NMR transmembrane transport study, and antiviral activity” (1991).

Experiments:
Type in all cases: functional
[1] = test system: CCRF-CEM; assay: Concentration required to reduce the viability of uninfected cells (CEM-CL13) by 50% on day 7.; settings: Homo sapiens, 168 h, read-out: CD50 (the source's name)
Method in brief: (§1)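 CEM-C113 cells (1×10^5 cells/mL) were infected with HIV-1 LAV-Bru or mock-infected, with compound dilutions in triplicate, for at least 7 days. Medium with or without drug was renewed every 3–4 days for longer runs. MTT absorbance was read at 540 nm. CD50 = 50% reduction of mock-infected absorbance; ED50 = dose giving 50% protection from CPE. Values are averages of at least two experiments.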

[2] = molecular target: Human immunodeficiency virus type 1 reverse transcriptase (Human immunodeficiency virus 1) (UniProt Q72547); assay: Compounds were evaluated for anti-RT activity at 0 days of culture
Method in brief: (§2)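 HIV-1 (12 500 CCID50) was preincubated with compound at 25 µM final for 60 min at 37 °C, pelleted by ultracentrifugation and resuspended. RT was measured at once with poly(rA)-oligo(dT) and ³H-dTTP (1 h, 37 °C, cpm). Treated virus was then put on CEM-C113 cells for 60 min and replaced with compound-free medium. Supernatant RT was read at days 7 and 9.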

[3] = molecular target: Human immunodeficiency virus type 1 reverse transcriptase (Human immunodeficiency virus 1) (UniProt Q72547); assay: Compounds were evaluated for anti-RT activity by MTT dose and %protection was reported at 7 days of culture
Method in brief: (§3)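 HIV-1 was preincubated with compound at 25 µM for 60 min at 37 °C, pelleted, and added to CEM-C113 cells (1×10^5 cells/mL) for 60 min at 37 °C. Medium was then replaced without compound. At days 7 and 9, viability was read by MTT assay on 100 µL of cell suspension.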

[4] = molecular target: Human immunodeficiency virus type 1 reverse transcriptase (Human immunodeficiency virus 1) (UniProt Q72547); assay: Compound ability to inhibit the production of HIV reverse transcriptase (RT) in preinfected PBL (peripheral blood lymphocytes) at 14 days at a concentration 5 uM
Method in brief: (§4)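 PBL were infected with HIV-1 for 1 h at 37 °C, washed twice, and resuspended in complete medium with 10% interleukin-2 and anti-human α-interferon (1000 units/mL). Cells were plated at 1×10^6 cells/well with or without compound. At each time point, 50 µL supernatant was taken for RT assay ([³H]dTTP incorporation, cpm).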

[5] = molecular target: Human immunodeficiency virus type 1 reverse transcriptase (Human immunodeficiency virus 1) (UniProt Q72547); assay: Compound ability to inhibit the production of HIV reverse transcriptase (RT) in culture supernatant of monocytic U937 on at 7 days at a concentration 1 uM
Method in brief: (§5)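 HIV-1-infected monocytic U937 cultures were kept up to 14 days with compound. Supernatant RT activity was measured as for CEM-C113, as [³H] cpm/50 µL. % inhibition = 100 − 100 × (cpm of treated samples / cpm of control virus).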

[6] = molecular target: Human immunodeficiency virus type 1 reverse transcriptase (Human immunodeficiency virus 1) (UniProt Q72547); assay: Compounds were evaluated for anti-RT activity by MTT dose and % cell / viability was reported at 13 days of culture
[7] = test system: CCRF-CEM; assay: Concentration required to reduce the viability of uninfected cells (CEM-CL13) by 50% on day 19.; settings: Homo sapiens, 456 h, read-out: CD50 (the source's name); method in brief: as §1
[8] = molecular target: Human immunodeficiency virus type 1 reverse transcriptase (Human immunodeficiency virus 1) (UniProt Q72547); assay: Compound ability to inhibit the production of HIV reverse transcriptase (RT) in culture supernatant of CEM-CL13 on at 7 days at a concentration 0.2 uM
Method in brief: (§6)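 CEM-C113 cells in RPMI 1640 with 5% heat-inactivated FCS and polybrene (2 µg/mL) were plated at 1×10^5 cells/mL with compound in PBS, in triplicate, and infected with HIV-1 LAV-Bru. From day 7, every 3–4 days, fresh medium with or without drug was added and 50 µL supernatant was taken for RT microassay. The RT microassay used poly(rA)-oligo(dT) and (methyl-³H)dTTP for 1 h at 37 °C, with TCA precipitation, read as cpm/50 µL.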

[9] = molecular target: Human immunodeficiency virus type 1 reverse transcriptase (Human immunodeficiency virus 1) (UniProt Q72547); assay: Compounds were evaluated for anti-RT activity by MTT dose and % cell / viability was reported at 9 days of culture; method in brief: as §3
[10] = molecular target: Human immunodeficiency virus type 1 reverse transcriptase (Human immunodeficiency virus 1) (UniProt Q72547); assay: Compound ability to inhibit the production of HIV reverse transcriptase (RT) in culture supernatant of CEM-CL13 on at 22 days at a concentration 0.2 uM; method in brief: as §6
[11] = molecular target: Human immunodeficiency virus type 1 reverse transcriptase (Human immunodeficiency virus 1) (UniProt Q72547); assay: Compounds were evaluated for anti-RT activity by MTT dose and %protection was reported at 13 days of culture
[12] = molecular target: Human immunodeficiency virus type 1 reverse transcriptase (Human immunodeficiency virus 1) (UniProt Q72547); assay: Compound ability to inhibit the production of HIV reverse transcriptase (RT) in culture supernatant of monocytic U937 on at 11 days at a concentration 1 uM; method in brief: as §5
[13] = test system: CCRF-CEM; assay: Concentration that reduced by 50% the HIV induced CPE (cytopathic effect) on day 11.; settings: Homo sapiens, 264 h, read-out: ED50 (the source's name); method in brief: as §1
[14] = molecular target: Human immunodeficiency virus type 1 reverse transcriptase (Human immunodeficiency virus 1) (UniProt Q72547); assay: Percent inhibition evaluated for anti-RT activity at 7 days of culture; parameters: concentration or dose not given beside the values; settings: concentration not given here; method in brief: as §2
[15] = molecular target: Human immunodeficiency virus type 1 reverse transcriptase (Human immunodeficiency virus 1) (UniProt Q72547); assay: Compound ability to inhibit the production of HIV reverse transcriptase (RT) in preinfected PBL (peripheral blood lymphocytes) at 7 days at a concentration 5 uM; method in brief: as §4
[16] = molecular target: Human immunodeficiency virus type 1 reverse transcriptase (Human immunodeficiency virus 1) (UniProt Q72547); assay: Compounds were evaluated for anti-RT activity by MTT dose and % cell / viability was reported at 7 days of culture; method in brief: as §3
[17] = test system: CCRF-CEM; assay: Concentration that reduced by 50% the HIV induced CPE (cytopathic effect) on day 7.; settings: Homo sapiens, 168 h, read-out: ED50 (the source's name); method in brief: as §1
[18] = molecular target: Human immunodeficiency virus type 1 reverse transcriptase (Human immunodeficiency virus 1) (UniProt Q72547); assay: Compound ability to inhibit the production of HIV reverse transcriptase (RT) in preinfected PBL (peripheral blood lymphocytes) at 14 days at a concentration 1 uM; method in brief: as §4
[19] = molecular target: Human immunodeficiency virus type 1 reverse transcriptase (Human immunodeficiency virus 1) (UniProt Q72547); assay: Percent inhibition measured as the production of HIV reverse transcriptase (RT) in culture supernatant of monocytic U937 on at 11 days at a concentration 1 uM
Method in brief: (§7)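 U937 cells in RPMI 1640 with 5% heat-inactivated FCS, penicillin, streptomycin and polybrene (2 μg/mL), 37 °C, 5% CO2. Infected with HIV-1 LAV-Bru; compounds diluted in PBS. 50 μL supernatant aliquots were assayed for RT: 1 h, 37 °C, pH 7.8, Mg2+, poly(rA)-oligo(dT), [3H]dTTP, TCA-pyrophosphate stop, filter counting. % inhibition = 100 − 100 × (treated cpm / virus-control cpm).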

[20] = molecular target: Human immunodeficiency virus type 1 reverse transcriptase (Human immunodeficiency virus 1) (UniProt Q72547); assay: Compound ability to inhibit the production of HIV reverse transcriptase (RT) in culture supernatant of monocytic U937 on at 14 days at a concentration 1 uM; method in brief: as §5
[21] = molecular target: Human immunodeficiency virus type 1 reverse transcriptase (Human immunodeficiency virus 1) (UniProt Q72547); assay: Percent inhibition measured as the production of HIV reverse transcriptase (RT) in culture supernatant of monocytic U937 on at 14 days at a concentration 1 uM; method in brief: as §7
[22] = molecular target: Human immunodeficiency virus type 1 reverse transcriptase (Human immunodeficiency virus 1) (UniProt Q72547); assay: Percent inhibition evaluated for anti-RT activity at 0 days of culture; parameters: concentration or dose not given beside the values; settings: concentration not given here; method in brief: as §2
[23] = test system: CCRF-CEM; assay: Concentration that reduced by 50% the HIV induced CPE (cytopathic effect) on day 19.; settings: Homo sapiens, 456 h, read-out: ED50 (the source's name); method in brief: as §1
[24] = molecular target: Human immunodeficiency virus type 1 reverse transcriptase (Human immunodeficiency virus 1) (UniProt Q72547); assay: Compound ability to inhibit the production of HIV reverse transcriptase (RT) in preinfected PBL (peripheral blood lymphocytes) at 21 days at a concentration 5 uM; method in brief: as §4
[25] = test system: CCRF-CEM; assay: Concentration that reduced by 50% the HIV induced CPE (cytopathic effect) on day 22.; settings: Homo sapiens, 528 h, read-out: ED50 (the source's name); method in brief: as §1
[26] = molecular target: Human immunodeficiency virus type 1 reverse transcriptase (Human immunodeficiency virus 1) (UniProt Q72547); assay: Percent inhibition measured as the production of HIV reverse transcriptase (RT) in culture supernatant of monocytic U937 on at 7 days at a concentration 1 uM; method in brief: as §7
[27] = molecular target: Human immunodeficiency virus type 1 reverse transcriptase (Human immunodeficiency virus 1) (UniProt Q72547); assay: Compounds were evaluated for anti-RT activity at 9 days of culture; method in brief: as §2

SMILES | CC50 [1] [nM] | Activity (c.p.m. 50ul-1) [2] | Activity (c.p.m. 50ul-1) [5] | Cell viability [6] [%] | CC50 [7] [nM] | Activity (c.p.m. 50ul-1) [8] | Cell viability [9] [%] | Activity (c.p.m. 50ul-1) [10] | Protection [11] [%] | Activity (c.p.m. 50ul-1) [12] | EC50 [13] [nM] | inhibition [14] [%] | Cell viability [16] [%] | EC50 [17] [nM] | inhibition [19] [%] | Activity (c.p.m. 50ul-1) [20] | inhibition [21] [%] | EC50 [23] [nM] | EC50 [25] [nM] | inhibition [26] [%] | also measured
CCCCCCCCCCCCCCCCOP(=O)(OC[C@H]1OC(O)[C@@H](O)[C@@H](O)[C@@H]1O)OC[C@H]1OC(n2cc(C)c(=O)[nH]c2=O)C[C@@H]1N=[N+]=[N-] (some centres not stated) | 2600 | 17000 | 122000 | 25 | 2500 | 4000 | 32 | 24000 | 10 | 225000 | 300 | 71 | 77 | 140 | 0 | 35000 | 0 | 500 | 400 | 51 | Protection [3]: 68%; Activity (c.p.m. 50ul-1) [4]: 58300; Activity (c.p.m. 50ul-1) [15]: 3140; Activity (c.p.m. 50ul-1) [18]: 114000; inhibition [22]: 30%; Activity (c.p.m. 50ul-1) [24]: 22400; Activity (c.p.m. 50ul-1) [27]: 10000
Cc1cn([C@H]2C[C@H](N=[N+]=[N-])[C@@H](COP(=O)(O)OC[C@H]3OC(O)[C@H](O)[C@@H](O)[C@@H]3O)O2)c(=O)[nH]c1=O (some centres not stated) | 30000 | 32000 | 158000 | 17 | 38000 | 1600 | 34 | 2200 | 0 | 145000 | 160 | 70 | 50 | 200 | 0 | 17000 | 9 | 700 | 900 | 36 | Activity (c.p.m. 50ul-1) [4]: 732; Activity (c.p.m. 50ul-1) [15]: 890; Activity (c.p.m. 50ul-1) [18]: 408; inhibition [22]: 0%; Activity (c.p.m. 50ul-1) [24]: 373; Activity (c.p.m. 50ul-1) [27]: 28000
CCCCCCCCCCCCCCCCOP(=O)(OCCO[C@H]1O[C@H](CO)[C@@H](O)[C@H](O)[C@@H]1O)OCC1OC(n2cc(C)c(=O)[nH]c2=O)CC1N=[N+]=[N-] (some centres not stated) | 20000 | 13000 | 401000 | 12 | 3400 | 3900 | 25 | 52000 | 0 | 243000 | 1000 | 0 | 41 | 180 | 0 | 55000 | 0 | 1700 | 1300 | 0 | Protection [3]: 21%; inhibition [22]: 26%; Activity (c.p.m. 50ul-1) [27]: 44000
Cc1cn([C@H]2C[C@H](N=[N+]=[N-])[C@@H](CO)O2)c(=O)[nH]c1=O [ZIDOVUDINE] | 26000 | 19000 | 36000 | 34 | 26000 | 1500 | 79 | 6400 | 26 | 134000 | 120 | 92 | 100 | 120 | 7 | 37000 | 0 | 180 | 450 | 85 | Protection [3]: 100%; Activity (c.p.m. 50ul-1) [4]: 302; Activity (c.p.m. 50ul-1) [15]: 965; Activity (c.p.m. 50ul-1) [18]: 2020; Activity (c.p.m. 50ul-1) [24]: 542; Activity (c.p.m. 50ul-1) [27]: 7500
